An excerpt weighted towards active compounds, which were near 3.1% of everything screened.
HIF act: HIF pathway transcriptional activators, primary screen, cell-based, U2OS HRE-luciferase, luminescence; activation, % at 7.5 µM (by protocol); U2OS HRE-luciferase reporter; normalized: DMSO 0%, desferrioxamine 100%; 300,000 compounds, 0.32% hits; AID 1910, 2009;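 active = mean activation of at least 10% of the iron chelator positive control signal, with at least half of replicates also reaching 10%; inconclusive = mean and replicate majority disagree about reaching 10%; inactive = mean and most replicates under 10%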
CSC inhib: cancer stem cell viability inhibitors, primary screen, luminescence; cancer stem cell-like cells viability; inhibition, % at 7.5 µM; 300,000 compounds, 1.1% hits; in the data active = inhibition above about 75%; inconclusive = no clear call, values can overlap the other calls; tested in HMLE shEcad cells
Calb FLC: C. albicans growth inhibition with fluconazole, primary screen, CaCi-2 strain, Alamar Blue fluorescence | growth inhibition, % (test concentration not listed) | 300,000 compounds, 0.57% hits | C. albicans CaCi-2 (fluconazole-resistant clinical isolate) + fluconazole, 48 h;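 active = growth inhibition above about 58% in most replicates, limit read from the data, passing the limit was not always enough; inconclusive = exactly half the replicates above a set limit; inactive = most replicates below a set limit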;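 note: all wells also contain fluconazole at 8 µg/ml as a sub-toxic cotreatment; 0% = median of DMSO wells and 100% = median of geldanamycin control wells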
Beta apoptosis: inhibitors of cytokine-induced beta cell apoptosis, primary screen, luminescence. INS-1E cytokine-induced death, ATP luminescence, 48 h; percent of positive-control rescue, neutral wells zero. AID 435005, 2010. 300,000 compounds, 0.8% hits. protection from apoptosis, % (concentration not given with the values);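 active = Every replicate reaches about 75%, or at least half do and their mean reaches it too, limit read from the data; inconclusive = At least half of replicates reach the limit but their mean does not; inactive = Under half of replicates reach the limit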;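 note: 0% = cytokine-treated negative control wells and 100% = positive control rescue; higher means more ATP so stronger rescue from cytokine killing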
PolyA inh: polyadenylation inhibitors in yeast reporter cells, primary screen, luminescence, S. cerevisiae | S. cerevisiae SKY197-pL101 polyadenylation reporter, beta-gal luminescence; efflux-impaired pdr1/pdr3 knockout yeast; score 100 = 6 SD above DMSO | activity score, % at 12 µM | 300,000 compounds, 0.02% hits | AID 1875, 2009;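 active = lowest replicate activity score at least 50, where 100 means six control SD above control mean; inconclusive = lowest score under 50 but half or more replicates reach 50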;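 note: yeast exposed to compound for 9 h at 30 °C; higher score means more reporter readthrough which indicates perturbed polyadenylation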
T cruzi repl: inhibitors of intracellular T. cruzi growth, primary screen, luminescence, NIH3T3 host cells; T. cruzi beta-gal in NIH3T3, 90 h; inhibition, % (no concentration beside the values); 300,000 compounds, 1.4% hits; AID 1885, 2009;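 active = mean inhibition across valid replicates above about 55%, limit read from the data; inconclusive = mean below that limit but half or more replicates reach it; inactive = mean below it, under half of replicates reach it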;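 note: signal also drops with host cell toxicity which is not excluded here; 0% = plate median of DMSO wells and 100% = zero luminescence signal; higher percent means less beta-gal luminescence so fewer parasites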
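Assay system: NIH/3T3 fibroblasts plus reporter T. cruzi. Amount: NIH/3T3 cells, 5,000 per well. Buffer or medium: DMEM, 2% fetal bovine serum. Doses: compound pinned at 50 nL/well, DMSO. Schedule: ≥90 h infection period, 3 h prior cell attachment. Signal: luminescent β-galactosidase signal after 60 min lysis. Read-out: parasite load inhibition, %.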
The depositor's hits bear a star; u = inconclusive; x = no result given.

SMILES	HIF act	CSC inhib	Calb FLC	Beta apoptosis	PolyA inh	T cruzi repl
COc1ccc(NC(=O)Cc2ccc(C)c(C)c2)cc1S(=O)(=O)N1CCCCC1	x	0	x	2	x	x
C=CCn1c(SCc2c(C)noc2C)nc2sc3c(c2c1=O)CCCCC3	-1	94*	-2	x	10	0
NC(N)=N/N=C/c1ccc(OS(=O)(=O)c2ccccc2)cc1	1	12	6	58	-20	57*
COc1cc(NC(=O)CSc2ncnc3c2cnn3Cc2ccccc2)cc(OC)c1	1	16	-15	1	10	-20
CCN(CC)CCNc1nc2cc(OC)c(OC)cc2c2nc(-c3ccccc3)nn12	2	-1	-3	x	-10	65*
COc1cccc(Nc2nc(NCC3CCCO3)c3ccccc3n2)c1 (stereo unspecified)	-1	21	48	42	19	60*
Cc1ccnc(SCC(=O)Nc2c(C)n(C)n(-c3ccccc3)c2=O)n1	0	6	-1	x	1	-22
COc1ccc(C(CNC(=O)c2oc3ccc(Br)cc3c2C)N2CCCCC2)cc1 (stereo unspecified)	0	-3	-4	-11	-6	55*
CN(C)CCNc1oc(-c2ccccc2Cl)nc1S(=O)(=O)c1ccccc1	x	-3	x	2	x	x
O=C(Nc1ccc(N2CCN(Cc3ccccc3Cl)CC2)cc1)c1cccnc1	-1	15	10	78*	-3	17
Cc1cc(C)cc(OCC(O)CN2CCC(CN3C(=O)c4cccc5cccc(c45)C3=O)CC2)c1 (stereo unspecified)	0	24	6	78*	-8	57*
Cn1cc(Br)c(C(=O)N/N=C/c2cc3c(cc2Cl)OCO3)n1	3	x	14	x	10	0
CC(=O)c1cccc(NC(=O)C(C)OC(=O)CCc2nc3ccccc3c(=O)[nH]2)c1 (stereo unspecified)	x	-15	x	-3	x	x
Cc1ccc(NCC(=O)c2ccc(C)cc2)cc1	2	7	-30	x	3	56*
Cc1nc(N2CCN(C(=O)c3ccco3)CC2)c2c3c(sc2n1)CC(C)CC3 (stereo unspecified)	1	1	42	80*	-55	38
COC(=O)c1ccccc1-c1c2ccc(=N)cc-2oc2cc(N)ccc12	x	x	x	99*	x	x
O=C(Oc1c(CN2CCOCC2)cc(Cl)c2cccnc12)c1cccs1	0	49	101*	122*	-10	30
O=C(NC1CCN(Cc2ccccc2)CC1)c1ccccc1	1	x	-6	x	-19	56*
O=C(C1=C[C@H](c2csc3ccccc23)C[C@H](OCc2ccc(CO)cc2)O1)N1CCN(Cc2ccc3c(c2)OCO3)CC1	0	27	8	8	-8	62*
c1ccc2oc(-c3[nH]ncc3CN3CCSCC3)cc2c1	0	-6	7	0	2	7
CC(C)(C)c1ccc(C(=O)NNc2cc(N3CCCCC3)nc(N3CCCCC3)n2)cc1	-2	45	-9	18	-14	93*
Cc1c2c(nc3ccccc13)CCC(C(C)(C)C)C2 (stereo unspecified)	2	8	8	14	3	57*
CC(C)[C@H](NC(=O)c1ccccc1)C(=O)OCC(=O)Nc1ncc(Cl)cc1Cl	x	x	x	-9	x	x
Cc1cc(C(=O)CN2C(=O)C(=O)N(Cc3ccccc3)C2=O)c(C)n1-c1ccccc1F	2	60	14	4	11	-20
COc1c(Br)cc([N+](=O)[O-])c(OC)c1C(=O)NC(=O)Nc1c(Cl)cccc1Cl	x	-10	84*	x	-11	x
SMILES	HIF act	CSC inhib	Calb FLC	Beta apoptosis	PolyA inh	T cruzi repl
CC(OC(=O)c1cc(=O)[nH]c2ccccc12)C(=O)c1ccccc1 (stereo unspecified)	1	-7	1	-3	-14	-4
N#CC(C#N)=C1C=CC=CN1/C(=C\c1ccco1)C(=O)c1ccc(Br)cc1	x	-90	x	101*	x	x
CCN(Cc1cccc(OC)c1)CC1CCCN(CCc2cccc(OC)c2)C1 (stereo unspecified)	2	36	-18	8	13	53
COc1ccc(-c2sc3ccc(N4CCOCC4)cc3c2C#CCO)cc1	x	x	x	4	x	x
C=C(C)[C@@H]1CC[C@]2(C(=O)O)CC[C@]3(C)[C@H](CC[C@@H]4[C@@]5(C)CC[C@H](O)C(C)(C)[C@@H]5CC[C@]43C)[C@@H]12	0	84*	x	x	-2	-17
CCCCN(C(=O)c1cccc2c(=O)c(C)c(-c3ccccc3)oc12)c1ccccc1	0	x	-4	x	6	39
COc1ccc2nc(-c3ccco3)c(-c3ccco3)nc2c1	x	x	6	x	3	-10
Cc1ccc2sc(N(CCCN(C)C)C(=O)c3ccc(Br)s3)nc2c1C	0	29	41	16	16	70*
O=C(C[n+]1cc(-c2ccc(Cl)cc2)n2c1CCC2)N1c2ccccc2Sc2ccccc21	0	-5	107*	13	10	46
CCCCC(=O)OCC(=O)Nc1ccc(C)c(F)c1	1	-2	-13	-7	7	4
O=C(NCCCN1CCCC1)c1cc2c(Cl)nc3ccccc3c2s1	0	29	7	6	-20	54
N#Cc1c(N2CCN(C(=O)c3ccccc3)CC2)nc(-c2ccccc2)c2c1CCCC2	0	72	-5	3	18	23
Oc1ccc2ccccc2c1/C=N/Nc1ccccc1	-1	41	-6	2	1	-6
CCN(CC)c1ccc(Nc2nc(N3CCOCC3)c3ccccc3n2)cc1	-1	29	45	69	-15	44
O=C(CNc1cccc([N+](=O)[O-])c1)N/N=C/c1ccc([N+](=O)[O-])o1	1	0	-2	93*	-3	68*
CCN(CC)c1ccc(/C=N/Nc2ccc(C)cc2)c(O)c1	x	40	x	-2	x	x
CSc1ncccc1C(=O)Nc1nc2ccc(Oc3ccccc3)cc2s1	0	78*	53	9	-24	-7
CCOC(=O)c1c(NC(=O)COC(=O)/C=C/c2ccccc2)sc(C(=O)NC)c1C	x	-6	x	2	x	x
CCOc1ccc2nc(NC(=O)C3CCN(c4cnccn4)CC3)sc2c1	0	67	-4	1	-26	61*
CCN(c1ccccc1)S(=O)(=O)c1ccc(C(=O)Nc2cc(C)ccn2)cc1	x	-2	x	-12	x	x
Cc1ccc(-n2c(O)c(C=Nc3ccccc3-c3n[nH]c(=S)[nH]c3=O)c3ccccc3c2=O)cc1C	0	x	100*	x	20	22
Cc1ccc(C(=O)CSc2nsc(C)c2C#N)cc1	2	9	-6	2	-15	-7
